Measurements as given in publication PMC8934255 (Cell chemical biology, 2021).

How the values were obtained:
[1] = tested on: Pax2-negative SKOV-3 cells; assay: Luciferase ATP; format: cell-based, human; settings: only at 15 μM, tenfold the IC50, 18 hours
[2] = tested on: Pax8 binding site at the Slc14a2 promoter; assay: ChIP at the Slc14a2 promoter and Pax8 western blot in IMCD cells in high salt; format: cell-based, mouse; settings: 5 μM, high salt 24 hours
[3] = In vivo pharmacokinetics, plasma clearance in mice; set-up: species or system mouse
Outline: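 Mice got one dose of test compound formulated at 3mg/mL in PBS with 20% DMSO and 50% PEG-400, given intravenously (5 mg/kg) or orally (15 mg/kg). Blood was drawn at 0.5, 2, 4 and 7 h and plasma isolated by centrifugation. Compound was measured by LC-MS/MS and plasma concentration plotted semi-logarithmically against time.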

[4] = Microsomal stability assay with NADPH-fortified mouse liver microsomes; format: in vitro ADME; settings: for Half-life estimation in mouse liver microsomes: 1 μM compound, NADPH fortified, 5-60 min
Outline: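 1μM test compound was incubated with 200μg pooled mouse liver microsomes in phosphate buffer (3.3mM MgCl2) with 4mg NADPH. Samples taken at 5, 10, 15, 30, 45 and 60 minutes were quenched with cold acetonitrile. After protein precipitation, supernatants were analyzed by LC/MS/MS and percent remaining plotted over time. Verapamil served as the high-clearance control.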

UTA1/3 = assay: RT-PCR of UTA1/UTA3 mRNA in IMCD cells in high salt; format: cell-based, mouse; settings: 5 μM, high salt 24 hours
Pax2 [5] = target: Pax2 (Mus musculus, UniProt P32114); format: cell-based; settings: for Fold reduction (FR) of luminescence relative to vehicle treated Pax2 transfected PRS4-Luc cells: at 1.56 μM
Chain of Pax2 (Mus musculus, UniProt P32114) (P32114 1-391 isoform P32114-2): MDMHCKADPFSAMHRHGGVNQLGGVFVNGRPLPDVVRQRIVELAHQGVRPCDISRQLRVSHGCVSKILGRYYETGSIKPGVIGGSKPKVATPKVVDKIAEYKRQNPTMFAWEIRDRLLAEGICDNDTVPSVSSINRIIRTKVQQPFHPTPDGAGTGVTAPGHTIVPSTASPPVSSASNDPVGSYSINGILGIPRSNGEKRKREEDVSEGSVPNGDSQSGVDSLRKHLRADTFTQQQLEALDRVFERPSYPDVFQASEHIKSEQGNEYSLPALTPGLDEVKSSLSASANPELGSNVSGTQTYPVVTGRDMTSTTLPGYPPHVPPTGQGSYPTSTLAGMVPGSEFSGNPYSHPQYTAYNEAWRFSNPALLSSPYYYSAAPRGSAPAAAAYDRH

Pax proteins = assay: Phosphorylation of Pax proteins in cell systems; format: cell-based; settings: Fig. S2
Pax5 = Pax5 (Homo sapiens, UniProt Q02548); assay: PRS4-Luc luciferase reporter assay, Pax5 activation; format: cell-based; settings: compared with Pax2
Chain of Pax5 (Q02548 whole entry, species assumed): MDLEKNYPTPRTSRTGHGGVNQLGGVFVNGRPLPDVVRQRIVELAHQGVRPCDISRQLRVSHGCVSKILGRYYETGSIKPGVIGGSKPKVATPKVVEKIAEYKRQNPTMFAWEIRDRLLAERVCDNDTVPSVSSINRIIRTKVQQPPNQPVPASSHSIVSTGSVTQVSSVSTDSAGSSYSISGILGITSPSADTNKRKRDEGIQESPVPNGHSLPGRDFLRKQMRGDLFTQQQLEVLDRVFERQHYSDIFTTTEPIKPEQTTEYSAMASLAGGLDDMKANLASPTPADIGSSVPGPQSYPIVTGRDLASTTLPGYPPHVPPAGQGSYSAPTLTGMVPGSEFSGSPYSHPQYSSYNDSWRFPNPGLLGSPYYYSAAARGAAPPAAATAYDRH

BRE-Luc cells = assay: BRE-Luc counter screen; format: cell-based, human; settings: for Selectivity in PRS4-Luc cells over BRE-Luc cells: 8-point titration, fresh powder, duplicate
Outline: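 Clonal HEK293 cells with an integrated BRE-Luc reporter, kept in DMEM with 10% FBS at 37°C and 5% CO2, were prepared like the PRS4-Luc cells. 6 × 10^3 cells/well (384-well) went onto plates pre-dosed with test compound or DMSO, in 8-point titrations in duplicate from fresh powder. Plates were incubated overnight, then Steady-Glo was added and luminescence read.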

[6] = tested on: ovarian carcinoma (SKOV-3) cells; assay: Phospho-histone H3 immunoblot in Pax2-negative SKOV-3 cells; format: cell-based, human; settings: each concentration tested, 24 hours, vs vehicle (DMSO)
Outline: (§1)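 Human RCC or SKOV-3 cells (RPMI 1640, 10% FBS) or HEK293 cells (DMEM, 10% FBS) were seeded at 5.0 × 10^4 cells/well and attached overnight. Cells had 24 h of increasing test compound concentrations or DMSO. Lysates were boiled 5 min at 95°C in 2X SDS buffer, separated on 8% or 15% gels, transferred to PVDF at 4°C and probed for phospho-H3 (Ser10), total H3 and β-actin. Significance was by ANOVA with Dunnett's test versus vehicle.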

Pax8 = Pax8 (Homo sapiens, UniProt Q06710); assay: PRS4-Luc luciferase reporter assay, Pax8 activation; format: cell-based; settings: compared with Pax2
Chain of Pax8 (Q06710 whole entry, species assumed): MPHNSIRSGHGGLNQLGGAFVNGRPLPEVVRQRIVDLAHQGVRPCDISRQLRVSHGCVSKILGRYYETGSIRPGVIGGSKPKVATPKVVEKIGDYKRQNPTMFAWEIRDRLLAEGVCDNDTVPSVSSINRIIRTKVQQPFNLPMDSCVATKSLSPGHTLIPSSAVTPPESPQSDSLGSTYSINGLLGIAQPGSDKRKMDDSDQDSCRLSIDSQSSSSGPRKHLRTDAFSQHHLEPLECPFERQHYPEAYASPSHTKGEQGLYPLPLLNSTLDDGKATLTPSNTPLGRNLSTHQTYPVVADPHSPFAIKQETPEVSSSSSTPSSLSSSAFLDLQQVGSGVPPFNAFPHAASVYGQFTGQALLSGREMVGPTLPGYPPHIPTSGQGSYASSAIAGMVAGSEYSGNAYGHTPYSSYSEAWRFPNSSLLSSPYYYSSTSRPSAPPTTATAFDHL

Pax2 expressing RCC = assay: Phospho-histone H3 immunoblot; format: cell-based, human; settings: 24 hours, vs vehicle
Outline: as §1

HEK293 cells = assay: Phospho-histone H3 immunoblot in HEK293 cells lacking Pax2; format: cell-based, human; settings: increasing concentrations, 24 hours
Outline: as §1

Pax2, Pax8, PTIP = assay: Western blot of Pax2, Pax8 and PTIP protein levels in IMCD cells; format: cell-based, mouse; settings: 5 μM, mIMCD cells
Outline: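 Mouse IMCD cells were cultured 24 h in normal or high-salt medium with DMSO or 5 μM test compound. Lysates were western blotted for Pax2, Pax8 and PTIP.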

Avpr2 = assay: RT-PCR of Avpr2 expression in IMCD cells in high salt; format: cell-based, mouse; settings: 5 μM, 500 mOsm/kg, 24 hours
Pax2-positive RCC cells = assay: Luciferase ATP; format: cell-based, human; settings: each concentration tested, 18 hours
[7] = tested on: Pax2 binding site at the AVPR2 promoter; assay: ChIP at the AVPR2 promoter in IMCD cells in high salt; format: cell-based, mouse; settings: 5 μM, high salt 24 hours
Outline: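 Mouse mIMCD3 cells in triplicate were pretreated 4 h with DMSO or 5 μM test compound (per figure legend). They were then kept 24 h in control medium or NaCl-supplemented medium (500 mOsm/kg), with or without compound. Chromatin immunoprecipitation was followed by real-time PCR with primers for the Pax2 binding site at the AVPR2 promoter. Antibodies included PTIP, H3K4me3 and RNA Pol II CTD.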

Cdh6 = assay: Immunoblot of Cdh6 and Pax2 protein in Pax2-positive RCC; format: cell-based, human; settings: 24 hours
Outline: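 Pax2-positive human RCC cells grown in RPMI 1640 with 10% FBS were seeded at 5.0 × 10^4 cells/well, attached overnight, then exposed 24 h to increasing test compound concentrations or DMSO. Whole-cell lysates in 2X SDS buffer were run on SDS-PAGE, transferred to PVDF and probed for Cdh6, Pax2 and β-actin with ECL and film detection. Cdh6 densitometry was normalized to β-actin per lane.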

Pax2 [8] = settings: at 10 μM; ref Grimley et al., 2017; cited from earlier work

Row | SMILES | Increased H3K4me3 and PolII binding at the Slc14a2 promoter (ChIP) [2] | Pax8 protein levels or binding to the Slc14a2 promoter [2] | Recruitment of PTIP and the H3K4 methyltransferase complex at the Slc14a2 promoter (ChIP) [2] | Half-life estimation in mouse liver microsomes [4] | Increased UTA1/3 mRNA expression in high salt (UTA1/3) | Fold reduction (FR) of luminescence relative to vehicle treated Pax2 transfected PRS4-Luc cells (Pax2 [5]) | Selectivity in PRS4-Luc cells over BRE-Luc cells (BRE-Luc cells) | Pax2, Pax8, or PTIP protein levels (Pax2, Pax8, PTIP) | Increased Avpr2 expression in response to high salt (Avpr2) | Histone H3K4me3 and RNA PolII recruitment at the AVPR2 promoter (ChIP) [7] | Increased Pax2 binding to the Avpr2 promoter in high salt (ChIP) [7] | Recruitment of PTIP at the AVPR2 promoter (ChIP) [7] | further results
1 | Cc1ccc(C)c(N2CCN(c3c(C)c(C)nc4ncnn34)CC2)c1 [BG-1] | prevent | no effect | inhibit | 7.89 min | significantly inhibited | 0.58 | selective activity | did not affect | significantly inhibited | prevented | no effect | inhibited | Metabolically active cells (ATP luminescence) [1]: significant drop; Stability in vivo, rank among the three compounds ([3]; IV 5 mg/kg or PO 15 mg/kg, plasma 0.5-7 h): most stable compound in vivo; Rate of plasma clearance compared to the other two compounds ([3]; intravenous 5 mg/kg single dose): lowest rate of clearance; Change of IC50 of BG1 in combination with EG1 (Pax2 [5]; fixed 10 μM EG1, Prs4-Luc reporter cells, Fig. S3): reduce the IC50; Effect on the phosphorylation of Pax proteins (Pax proteins): could not determine any discernible effects; Inhibition of Pax5 activation of the PRS4-Luc reporter (Pax5): similarly inhibited; pHH3 levels [6]: no significant change; Inhibition of Pax8 activation of the PRS4-Luc reporter (Pax8): similarly inhibited; pHH3 levels (Pax2 expressing RCC; 1.5 μM): significant reduction; pHH3 levels (Pax2 expressing RCC; 15 μM): significant reduction; pHH3 levels (HEK293 cells): did not significantly change; Percentage of viable cells (ATP luminescence) (Pax2-positive RCC cells): significantly and dose-dependently lowered; Cdh6 protein levels (Cdh6; 1.5 μM): significant reduction; Pax2 protein levels (Cdh6; 1.5 μM): no effect; Pax2 protein levels (Cdh6; 15 μM): also reduced
2 | Cc1nc2ncnn2c(N2CCN(c3ccc(Cl)cc3)CC2)c1C [BG-2] | prevent | no effect | inhibit | 46.24 min | significantly inhibited | 0.78 | selective activity | did not affect | significantly inhibited | prevented | no effect | inhibited | Stability in vitro, rank among the three compounds ([4]; mouse liver microsomes): most stable in vitro
3 | CCc1c(C)nc2ncnn2c1Nc1ccc(Cl)cc1 [BG-3] |  |  |  | 25.39 min |  | 0.82 | selective activity |  |  |  |  |  | Signs of cytotoxicity in counter screen (BRE-Luc cells; PRS4-Luc and BRE-Luc cells, up to 50 μM): did not indicate signs of cytotoxicity
4 | COc1ccccc1C(=O)Nc1ccc(C(=O)Nc2ccccc2C(=O)O)cc1 [EG1] |  |  |  |  |  |  |  |  |  |  |  |  | Maximal inhibition of Pax2 (Pax2 [8]): approximately 50%
